Screening results from PubChem.
This is a sample that favours compounds with a hit; in the whole collection about 2.9% have one here.
MC4R ag barr – human MC4R agonism via beta-arrestin | P32245 | U2OS MC4R beta-arrestin complementation, luminescence; percent of melanotan II response, DMSO zero | activation, % at 8.9 µM | 360,000 compounds, 0.98% hits | AID 540308;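 active means activation above a per-plate cutoff, the mean activation of sample wells on that plate plus 3 SD, cut at about 8% in these data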
GalR3 antag – human GalR3 antagonism | O60755 | HEK293 GalR3-CNG cAMP membrane potential fluorescence; galR3 body fused to GalR1 C-terminus | inhibition, % at 3 µM | 360,000 compounds, 0.44% hits | AID 651719;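 active means inhibition above the screen-wide average plus 3 SD, cut at about 13% in these data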;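 further: forskolin and galanin both at EC90 stimulate the cells; cAMP rise reported by CNG channel membrane potential dye signal; 0% = forskolin plus galanin with DMSO and 100% = forskolin alone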
Target sequence (O60755 1-299 limits assumed): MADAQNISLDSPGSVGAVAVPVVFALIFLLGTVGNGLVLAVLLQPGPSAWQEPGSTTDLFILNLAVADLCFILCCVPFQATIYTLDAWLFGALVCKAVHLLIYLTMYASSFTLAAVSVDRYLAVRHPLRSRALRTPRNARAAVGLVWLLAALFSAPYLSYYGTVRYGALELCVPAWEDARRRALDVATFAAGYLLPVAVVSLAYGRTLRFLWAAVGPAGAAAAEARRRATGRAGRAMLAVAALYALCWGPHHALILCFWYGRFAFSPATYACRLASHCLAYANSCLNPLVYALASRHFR
Efflux pump inh – antifungal efflux pump inhibition, Nile Red retention | 330,000 compounds, 0.44% hits | S. cerevisiae Candida pump triplex | inhibition, % at 10 µM;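 active means plate passing quality check with inhibition over a set limit, or well fluorescence over plate mean plus 4 SD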;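 further: Nile Red retained in pooled yeast measured as flow cytometry median fluorescence; 0% = buffer negative control and 100% = Enniatin B positive control; higher means more Nile Red kept so more efflux inhibition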
Calb FLC – C. albicans growth modulation with fluconazole; C. albicans CaCi-2 + fluconazole, Alamar Blue growth, 48 h; 300,000 compounds, 0.57% hits; growth inhibition, % (concentration not given with the values); AID 1979;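 active means growth inhibition above about 58% in most replicates, limit read from the data, passing the limit was not always enough; inconclusive means exactly half the replicates above a set limit; inactive means most replicates below a set limit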;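 further: all wells also contain fluconazole at 8 µg/ml as a sub-toxic cotreatment; 0% = median of DMSO wells and 100% = median of geldanamycin control wells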
MC4R antag cAMP – antagonists of human melanocortin 4 receptor (MC4R) | P32245 | MC4R-expressing cells, MTII-stimulated cAMP, LANCE TR-FRET | inhibition, % at 6.5 µM | 360,000 compounds, 0.48% hits | AID 540295;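 active means inhibition above its plate's cutoff, the mean of tested wells on that plate plus 3 SD, cut at about 29% in these data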;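 further: 0% = Melanotan II alone and 100% = Melanotan II plus saturating MCL0020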
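System: U2OS-MC4R stable cell line; Technique: Eu-cAMP/anti-cAMP TR-FRET, emission 671 nm; Repeats: single well per compound; Also added: Melanotan II; Dosing: one concentration, 6.5 µM nominal; Schedule: 30-min compound, 1-h challenge, 1-h detection, room temperature.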
H9c2 TAG inh – triacylglycerol accumulation inhibition. H9c2 cells, Nile Red lipid (TAG) fluorescence; cells loaded with 200 µM oleic acid. inhibition, % at 12.5 µM. 230,000 compounds, 0.66% hits;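 active means pattern-corrected inhibition of lipid staining of at least 50% with the nuclear-stain viability signal not falling by more than 50%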;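 further: 0% = DMSO wells and 100% = triacsin C control wells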
GalR3 conf – confirmation of human galanin receptor 3 antagonists; 1,600 compounds, 59% hits; AID 652245; HEK293 GalR3 CNG cAMP biosensor, membrane potential fluorescence; galR3 fused to GalR1 carboxy tail; challenged with forskolin and galanin at EC90; inhibition, % at 3 µM; shares compounds with GalR3 antag;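 active means inhibition above the primary screen's cutoff, the mean inhibition of all screened compounds plus 3 SD, cut at about 13% in these data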;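 further: 0% = forskolin plus galanin and 100% = forskolin alone with DMSO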
HEK-CNG parental – counter-screen for GalR3 antagonists: nonspecific agonists in parental HEK-CNG cells; shares compounds with GalR3 antag; HEK293-CNG parental cells, cAMP membrane potential fluorescence; normalised: DMSO wells 0%, forskolin wells 100%; activation, % at 3 µM; 1,600 compounds, 10% hits; AID 652268; in the data active means activation above about 1.3%
The depositor's hits bear a star; ? = inconclusive; · = no result shown.

SMILES | MC4R ag barr | GalR3 antag | Efflux pump inh | Calb FLC | MC4R antag cAMP | H9c2 TAG inh | GalR3 conf | HEK-CNG parental
CCn1c2ccccc2c2cc(C3C(C#N)=C(N)Oc4n[nH]c(COC)c43)ccc21 (stereo not given) | 1 | 41* | 0 | 8 | 5 | · | 26* | 0
C[C@H](CO)N1C[C@H](C)[C@H](CN(C)C(=O)Nc2ccc(N3CCCCC3)cc2)OCc2cnnn2CCCC1=O | · | -4 | · | · | · | · | · | ·
O=C(Nc1ccc(OCC(F)(F)C(F)F)c(C(F)(F)F)c1)c1ccccc1O | 4 | 19* | 0 | 7 | 9 | 2 | 16* | -1
CCOc1cc(OCC)cc(C(=O)N2CCC[C@H]2C(=O)N2CCC[C@H]2C(=O)N(C)Cc2ccccc2)c1 | · | 0 | · | · | · | · | · | ·
CCOC(=O)c1ccc(NC(=O)c2ccc(C)c(S(=O)(=O)N3CCOCC3)c2)cc1 | 1 | 98* | 0 | -11 | 2 | -6 | 107* | 0
COCCN1Cc2cc(C(=O)OC)c3c(c2C1=O)c1cc(F)ccc1n3S(=O)(=O)c1cccc(C)c1 | · | -4 | · | · | · | · | · | ·
CCOC(=O)c1c(O)c(Cl)c(C)[nH]c1=O | -3 | 16* | 0 | 19 | 16 | -9 | 19* | 0
COc1cc(OC)cc(C(=O)NCC(=O)NCCN2C(=O)S/C(=C\c3ccc4c(c3)OCO4)C2=O)c1 | 0 | 13* | · | · | 4 | 16 | 10 | 0
CCNC(=S)NNC(=O)c1cc(-c2cccc(OCC)c2)nc2ccccc12 | -2 | -6 | 0 | 13 | 1 | · | · | ·
CCOc1cc2c(cc1OC)C(NC(=O)c1ccco1)CC2=O (stereo not given) | -1 | 17* | 0 | -7 | 1 | · | -1 | 0
COc1ccccc1OCc1ccc(C(=O)OCC2CCCO2)o1 (stereo not given) | 0 | 15* | 0 | -3 | 4 | · | 3 | 0
c1ccc(C2=Nn3c(nnc3-c3cccs3)SC2)cc1 | -3 | -5 | 0 | 4 | -1 | 12 | · | ·
CC(Sc1nnc2n1CCCCC2)C(=O)Nc1cccc(S(=O)(=O)N2CCOCC2)c1 (stereo not given) | 0 | -7 | · | · | 11 | -4 | · | ·
O=C(COc1ccc2ccccc2c1)Nc1cccc2cccnc12 | -3 | -5 | 0 | 1 | -2 | 11 | · | ·
Cc1nnc(SCC(=O)Nc2cccc(S(=O)(=O)N(C)c3ccccc3)c2)s1 | -1 | 13* | 0 | -8 | 16 | · | 10 | 0
NNC(=O)CNC(c1ccccc1)c1cc(Br)ccc1N (stereo not given) | 2 | -5 | 0 | 23 | -2 | -3 | · | ·
Cc1nn(C)c(Nc2ccc(Br)cc2)c1Br | -1 | 49* | 0 | -27 | 10 | -5 | 86* | -1
CCOc1cccc2sc(N(CCCN(C)C)C(=O)c3ccc(S(=O)(=O)N4CCc5ccccc5C4)cc3)nc12 | 0 | -1 | 0 | -5 | 6 | 20 | · | ·
CC1CCCc2sc3nc(N4CCN(CCO)CC4)n4ncnc4c3c21 (stereo not given) | -1 | 22* | 0 | 55 | 4 | 7 | 43* | 1.9*
CCCCc1ccc(NC(=O)c2ccc(NS(C)(=O)=O)cc2)cc1 | 7 | -4 | 0 | 0 | 10 | -21 | · | ·
CC(C)(C)CN1C(N)=NC[C@@H]1Cc1ccccc1 | -1 | · | 0 | -6 | 4 | -31 | 4 | 0
O=C(Nc1ccc(S(=O)(=O)Nc2ccccc2)cc1)c1ccc(CN2CCOCC2)cc1 | -2 | 98* | 0 | 1 | 20 | -6 | 110* | -1
O=C(/C=C/c1cccc([N+](=O)[O-])c1)Nn1c(-c2ccccc2F)nc2ccccc2c1=O | 2 | 61* | 0 | -38 | 8 | -9 | 65* | 0
CC(C)NC(=O)C1(C)CCN1C(=O)c1cccn1C (stereo not given) | 0 | -3 | · | · | 5 | -3 | · | ·
